Experimental data from ChEMBL document CHEMBL2169813, “Cell death triggered by synthetic flavonoids in human leukemia cells is amplified by the inhibition of extracellular signal-regulated kinase signaling” (Eur J Med Chem, 2012).
pIC50: −log10 of the molar value. Calls of active or inactive are those of the source. The calls are words filed in the database; no cut-off is given here.

What was measured:
[1] = tested on: HL-60; experiment: Cell cycle arrest in human HL60 cells assessed as accumulation at G2/M phase at 30 uM incubated for 24 hrs by flow cytometry (reference value: 33.2 +/- 2.1%); assay type: functional
[2] = tested on: HL-60; experiment: Increase in apoptosis in human HL60 cells assessed as hypodiploid cells level incubated for 24 hrs in presence of 10 uM MEK1/2 inhibitor PD98059 by flow cytometry (reference value: 16%); assay type: functional
Summary of the method: (§1)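 HL-60 cells preincubated 1 h with PD98059 (10 µM), SP600125 (10 µM) or SB203580 (2 µM), then treated with compound. Hypodiploid (apoptotic) cells quantified by flow cytometry of propidium iodide-stained nuclei. Three independent experiments, each in triplicate.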

[3] = tested on: HL-60; experiment: Induction of apoptosis in human HL60 cells assessed as hypodiploid cells level at 30 uM incubated for 24 hrs in presence of caspase inhibitor z-VAD-fmk by flow cytometry; assay type: functional, cell-based
Summary of the method: (§2)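 HL-60 cells given 30 µM compound for 24 h, alone or with z-VAD-fmk (100 µM), z-DEVD-fmk, z-IETD-fmk or z-LEHD-fmk (each 50 µM). Propidium iodide staining, hypodiploid cells quantified by flow cytometry. Three independent experiments, each in triplicate.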

[4] = tested on: PBMC; experiment: Cytotoxicity against human proliferating PBMCs up to 30 uM; assay type: cell-based
Summary of the method: (§3)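 HL-60 cells, quiescent (fresh) PBMC and phytohemagglutinin-activated healthy human PBMC cultured 48 h over a concentration range of compound. Proliferation measured. Means ± SE of two independent experiments, each in triplicate.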

[5] = molecular target: T1, MAP kinase p38 (Homo sapiens) (UniProt O15264+Q15759+Q16539+P53778); experiment: Induction of p38MAPK phosphorylation in human HL60 cells after 2 hrs by Western blotting; assay type: cell-based; settings: HL-60
Summary of the method: (§4)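 HL-60 cells (1 × 10⁶/mL) treated with compound (10–30 µM) for various times. Where used, PD98059 (10 µM) was added 1 h beforehand. Lysates run on 10% SDS-PAGE and immunoblotted for phosphorylated ERK 1/2, JNK/SAPK or p38MAPK. Blots stripped and reprobed for the total kinase as loading control.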

[6] = tested on: HL-60; experiment: Induction of cytochrome-c release in human HL60 cells at 30 uM incubated for 24 hrs by immunoblotting method; assay type: functional, cell-based
Summary of the method: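 HL-60 cells treated 24 h with 30 µM compound. Cytosolic extracts immunoblotted for cytochrome c released from mitochondria. β-Actin used as loading control.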

[7] = tested on: HL-60; experiment: Induction of procaspase-3 processing in human HL60 cells at 30 uM incubated for 24 hrs by immunoblotting method; assay type: functional, cell-based
Summary of the method: (§5)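 HL-60 cells (1 × 10⁶/mL) exposed to compound, harvested at 24 h. Lysed in Tris-HCl pH 7.4/Triton X-100 buffer with phosphatase and protease inhibitors, 15 min at 4 °C. Equal protein run on SDS-PAGE (7.5% PARP, 12.5% caspases) and immunoblotted on PVDF. β-Actin used as loading control.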

[8] = molecular target: T1, MAP kinase p38 (Homo sapiens); experiment: Induction of p38MAPK phosphorylation in human HL60 cells after 30 mins by Western blotting; assay type: cell-based; settings: HL-60; summary of the method: as §4
[9] = tested on: HL-60; experiment: Cytotoxicity against human HL60 cells after 72 hrs by MTT assay; assay type: functional, cell-based; settings: HL-60, 72 h
Summary of the method: (§6)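 MTT colorimetric assay on HL-60 and HL-60/MX1 cells (RPMI 1640, 10% heat-inactivated FBS), 72 h exposure, absorbance 570 nm. IC50 obtained graphically by curve fitting. Means ± S.E. of three independent experiments, each in triplicate.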

[10] = tested on: HL-60; experiment: Induction of procaspase-8 hydrolysis in human HL60 cells at 30 uM incubated for 24 hrs by immunoblotting method; assay type: functional, cell-based; summary of the method: as §5
[11] = molecular target: T2, c-Jun N-terminal kinase, JNK (Homo sapiens) (UniProt P45983+P53779+P45984); experiment: Induction of JNK/SAPK phosphorylation in human HL60 cells after 6 hrs by Western blotting; assay type: cell-based; settings: HL-60; summary of the method: as §4
[12] = tested on: HL-60; experiment: Cell cycle arrest in human HL60 cells assessed as accumulation at S phase at 10 uM incubated for 24 hrs by flow cytometry (reference value: 16.7 +/- 0.5%); assay type: functional
[13] = tested on: HL-60; experiment: Cell cycle arrest in human HL60 cells assessed as accumulation at G2/M phase at 10 uM incubated for 24 hrs by flow cytometry (reference value: 33.2 +/- 2.1%); assay type: functional
[14] = tested on: HL-60; experiment: Cell cycle arrest in human HL60 cells assessed as accumulation at subG1 phase at 30 uM incubated for 24 hrs by flow cytometry (reference value: 2.3 +/- 0.5%); assay type: functional
[15] = Cytotoxicity against human HL60/MX1 cells after 72 hrs by MTT assay; assay type: functional, cell-based; settings: HL60/MX1, 72 h; summary of the method: as §6
[16] = tested on: HL-60; experiment: Induction of apoptosis in human HL60 cells assessed as hypodiploid cells level at 30 uM incubated for 24 hrs in presence of caspase-8 inhibitor z-IETD-fmk by flow cytometry; assay type: functional, cell-based; summary of the method: as §2
[17] = tested on: HL-60; experiment: Induction of caspase activation in human HL60 cells assessed as increase in PARP cleavage at 30 uM incubated for 24 hrs by immunoblotting method; assay type: functional, cell-based; summary of the method: as §5
[18] = tested on: HL-60; experiment: Cell cycle arrest in human HL60 cells assessed as accumulation at subG1 phase at 10 uM incubated for 24 hrs by flow cytometry (reference value: 2.3 +/- 0.5%); assay type: functional
[19] = molecular target: T3, Mitogen-activated protein kinase; ERK1/ERK2 (Homo sapiens) (UniProt P27361+P28482); experiment: Induction of ERK1/2 phosphorylation in human HL60 cells after 30 mins in presence of 10 uM MEK1/2 inhibitor PD98059 by Western blotting; assay type: cell-based; settings: HL-60; summary of the method: as §4
[20] = tested on: PBMC; experiment: Cytotoxicity against human fresh PBMCs up to 30 uM; assay type: cell-based; summary of the method: as §3
[21] = tested on: HL-60; experiment: Cytotoxicity against human HL60 cells at 100 uM after 72 hrs by MTT assay
[22] = tested on: HL-60; experiment: Induction of apoptosis in human HL60 cells assessed as incidence of condensed and fragmented chromatin at 30 uM incubated for 24 hrs by fluorescent microscopy; assay type: functional, cell-based
[23] = tested on: HL-60; experiment: Induction of apoptosis in human HL60 cells assessed as hypodiploid cells level incubated for 24 hrs in presence of 10 uM JNK/SAPK inhibitor SP600125 by flow cytometry; assay type: functional, cell-based; summary of the method: as §1
[24] = tested on: HL-60; experiment: Cell cycle arrest in human HL60 cells assessed as accumulation at G1 phase at 30 uM incubated for 24 hrs by flow cytometry (reference value: 48 +/- 1.6%); assay type: functional
[25] = tested on: HL-60; experiment: Induction of procaspase-7 processing in human HL60 cells at 30 uM incubated for 24 hrs by immunoblotting method; assay type: functional, cell-based; summary of the method: as §5
[26] = molecular target: T2, c-Jun N-terminal kinase, JNK (Homo sapiens); experiment: Induction of JNK/SAPK phosphorylation in human HL60 cells after 30 mins by Western blotting; assay type: cell-based; settings: HL-60; summary of the method: as §4
[27] = tested on: HL-60; experiment: Induction of apoptosis in human HL60 cells assessed as hypodiploid cells level incubated for 24 hrs in presence of 2 uM p38MAPK inhibitor SB203580 by flow cytometry; assay type: functional, cell-based; summary of the method: as §1
[28] = tested on: HL-60; experiment: Induction of p21'Cip1 protein expression in human HL60 cells at 30 uM incubated for 24 hrs by Western blotting method; assay type: functional, cell-based; summary of the method: as §5
[29] = tested on: HL-60; experiment: Induction of Bid protein cleavage in human HL60 cells at 30 uM incubated for 24 hrs by Western blotting method; assay type: functional, cell-based; summary of the method: as §5
[30] = tested on: HL-60; experiment: Cytotoxicity against human HL60 cells up to 30 uM after 72 hrs by MTT assay; assay type: functional, cell-based
[31] = tested on: HL-60; experiment: Induction of DNA fragmentation in human HL60 cells at 30 uM incubated for 24 hrs by agarose gel electrophoresis; assay type: functional, cell-based
Summary of the method: (§7)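 HL-60 cells treated with the indicated concentrations. Genomic DNA extracted, run on agarose gel and visualised under UV after ethidium bromide staining, looking for internucleosomal fragmentation.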

[32] = tested on: HL-60; experiment: Cell cycle arrest in human HL60 cells assessed as accumulation at S phase at 30 uM incubated for 24 hrs by flow cytometry (reference value: 16.7 +/- 0.5%); assay type: functional
[33] = tested on: HL-60; experiment: Induction of apoptosis in human HL60 cells assessed as changes in nuclear morphology at 30 uM incubated for 24 hrs by fluorescence microscopy (reference value: 4.9 +/- 1.0%)
[34] = molecular target: T3, Mitogen-activated protein kinase; ERK1/ERK2 (Homo sapiens); experiment: Induction of ERK1/2 phosphorylation in human HL60 cells after 30 mins by Western blotting; assay type: cell-based; settings: HL-60; summary of the method: as §4
[35] = tested on: HL-60; experiment: Induction of apoptosis in human HL60 cells assessed as hypodiploid cells level at 30 uM incubated for 24 hrs in presence of caspase-3 and -7 inhibitor z-DEVD-fmk by flow cytometry; assay type: functional, cell-based; summary of the method: as §2
[36] = tested on: HL-60; experiment: Induction of apoptosis in human HL60 cells assessed as hypodiploid cells level at 30 uM incubated for 24 hrs in presence of caspase-9 inhibitor z-LEHD-fmk by flow cytometry; assay type: functional, cell-based; summary of the method: as §2
[37] = molecular target: T3, Mitogen-activated protein kinase; ERK1/ERK2 (Homo sapiens); experiment: Induction of ERK1/2 phosphorylation in human HL60 cells after 6 hrs by Western blotting; assay type: cell-based; settings: HL-60; summary of the method: as §4
[38] = tested on: HL-60; experiment: Cell cycle arrest in human HL60 cells assessed as accumulation at G1 phase at 10 uM incubated for 24 hrs by flow cytometry (reference value: 48 +/- 1.6%); assay type: functional
[39] = tested on: HL-60; experiment: Induction of cyclin D1 protein expression in human HL60 cells at 30 uM incubated for 24 hrs by Western blotting method; assay type: functional, cell-based; summary of the method: as §5
[40] = tested on: HL-60; experiment: Induction of procaspase-6 processing in human HL60 cells at 30 uM incubated for 24 hrs by immunoblotting method; assay type: functional, cell-based; summary of the method: as §5
[41] = tested on: HL-60; experiment: Induction of procaspase-9 cleavage in human HL60 cells at 30 uM incubated for 24 hrs by immunoblotting method; assay type: functional, cell-based; summary of the method: as §5
[42] = tested on: HL-60; experiment: Induction of DNA fragmentation in human HL60 cells at 10 uM incubated for 24 hrs by agarose gel electrophoresis; assay type: functional, cell-based; summary of the method: as §7

T3 sequence (P27361 whole entry, looked up): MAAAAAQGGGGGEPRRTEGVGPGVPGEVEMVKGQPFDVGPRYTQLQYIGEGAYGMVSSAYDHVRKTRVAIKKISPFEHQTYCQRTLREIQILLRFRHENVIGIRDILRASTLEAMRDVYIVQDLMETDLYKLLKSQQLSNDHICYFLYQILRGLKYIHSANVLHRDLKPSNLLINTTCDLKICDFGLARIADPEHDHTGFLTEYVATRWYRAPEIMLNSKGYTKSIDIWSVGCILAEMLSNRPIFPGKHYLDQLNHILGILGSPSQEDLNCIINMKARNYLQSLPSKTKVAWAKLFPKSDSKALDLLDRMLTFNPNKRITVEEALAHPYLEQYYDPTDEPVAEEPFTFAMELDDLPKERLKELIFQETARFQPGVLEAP
T3 sequence (P28482 whole entry, looked up): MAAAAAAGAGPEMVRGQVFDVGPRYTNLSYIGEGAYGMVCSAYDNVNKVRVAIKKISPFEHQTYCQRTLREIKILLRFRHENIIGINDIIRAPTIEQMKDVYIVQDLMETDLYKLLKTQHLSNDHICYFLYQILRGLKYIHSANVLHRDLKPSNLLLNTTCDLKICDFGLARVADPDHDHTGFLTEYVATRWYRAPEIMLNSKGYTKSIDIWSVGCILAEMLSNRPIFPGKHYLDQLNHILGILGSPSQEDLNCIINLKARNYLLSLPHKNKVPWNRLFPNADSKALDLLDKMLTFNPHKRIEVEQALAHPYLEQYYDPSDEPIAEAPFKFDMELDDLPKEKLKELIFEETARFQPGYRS

Structure (SMILES): COC(=O)c1c(C)c(C)cc2c(=O)cc(-c3ccccc3Cl)oc12
- Activity [1]: 13.5%
- Activity [2]: 32%
- Activity [3]: inactive
- Activity [4]: Non-toxic
- Activity [5]: inactive
- Activity [6]: Active
- Activity [7]: Active
- Activity [8]: Active
- pIC50 [9]: 5.03
- Activity [10]: Active
- Activity [11]: Active
- Activity [12]: 16.7%
- Activity [13]: 22.9%
- Activity [14]: 28.1%
- pIC50 [15]: 4.15
- Activity [16]: inactive
- Activity [17]: Active
- Activity [18]: 6.3%
- Activity [19]: inactive
- Activity [20]: Non-toxic
- Activity [21]: Active
- Activity [22]: Active
- Activity [23]: Active
- Activity [24]: 47.2%
- Activity [25]: Active
- Activity [26]: Active
- Activity [27]: Active
- Activity [28]: Active
- Activity [29]: Active
- Activity [30]: Active
- Activity [31]: Active
- Activity [32]: 7.8%
- Activity [33]: 30.6%
- Activity [34]: Active
- Activity [35]: inactive
- Activity [36]: inactive
- Activity [37]: Active
- Activity [38]: 54.9%
- Activity [39]: Active
- Activity [40]: Active
- Activity [41]: Active
- Activity [42]: Active
